Reference: ChEMBL document CHEMBL4627410, “Discovery of an Orally Active Small-Molecule Tumor Necrosis Factor-α Inhibitor” (J Med Chem, 2020)
Calls of active or inactive are those of the source. No cut-off for these calls is given here.

Experiments:
Tumor necrosis factor [1] = molecular target: T1, Tumor necrosis factor (Homo sapiens, UniProt P01375); assay: Binding affinity to recombinant TNFalpha (unknown origin) expressed in Escherichia coli BL21 (DE3) incubated for 10 mins by MST assay
Mus musculus [2] = assay: Antiinflammatory activity in Balb/c mouse assessed as inhibition of LPS-induced IL1-beta production at 25 to 50 mg/kg, po pre-treated 90 mins before LPS injection and measured after 4 hrs by sandwich ELISA; assay type: functional, organism-based
In short: (§1)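 Male Balb/c mice, 7–8 weeks old, randomized into control, LPS and two dose groups. Oral dosing 90 min before LPS (1.5 mg/kg, i.p.). Serum taken from clotted blood 4 h after LPS and stored at -80 °C. IL-1β and IL-6 measured by sandwich ELISA. At least six mice per group, each sample run in duplicate.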

Tumor necrosis factor [3] = molecular target: T1, Tumor necrosis factor; assay: Binding affinity to recombinant TNFalpha (unknown origin) expressed in Escherichia coli BL21 (DE3) assessed as increase in TNF-alpha thermal stability by measuring tolerated temperature (reference value: 90 degC)
Mus musculus [4] = assay: Antiinflammatory activity in Balb/c mouse model of collagen-induced arthritis assessed as reduction in serum IL-1beta level at 25 to 50 mg/kg, ig for 2 weeks by ELISA; assay type: functional, organism-based
In short: (§2)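 Balb/c mice immunized intradermally at the tail base with bovine type II collagen emulsified 1:1 in complete Freund's adjuvant (1 mg/mL, 0.1 mL), with the same boost on day 14. Gavage dosing for 2 weeks; prednisone 5 mg/kg i.g. as reference. Non-immunized normal group included, n=10 per group. Outcomes: four-paw arthritis score, blinded, maximum 16. Spleen index = spleen weight/body weight. Serum cytokines by ELISA. Right hind limb fixed in 4% paraformaldehyde, decalcified 30 days in 12.5% EDTA pH 7.0, 6–8 μm H&E sections graded blindly 0–3.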

Mus musculus [5] = assay: Antiinflammatory activity in Balb/c mouse model of Imiquimod-induced psoriasis-like skin lesions assessed as reduction of serum IL6 level at 25 to 50 mg/kg, ig after 7 days by ELISA; assay type: functional, organism-based
In short: (§3)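 Back skin shaved (5 cm × 4 cm) under isoflurane. Two days later, 5% imiquimod cream applied topically for 6 consecutive days; controls received base cream. Dosing by gavage, with prednisone 5 mg/kg as reference, n=10 per group. Erythema and scaling scored daily and blinded, 0–4. On day 7: spleen index, serum IL-1β and IL-6 by ELISA, and 3 µm H&E back-skin sections. Means ± SD.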

Mus musculus [6] = assay: Antiinflammatory activity in Balb/c mouse model of collagen-induced arthritis assessed as reduction in degree of cartilage and bone destruction and inflammation at 25 to 50 mg/kg, ig for 2 weeks by H and E staining based histopathological analysis; assay type: functional, organism-based; in short: as §2
Tumor necrosis factor [7] = molecular target: T1, Tumor necrosis factor; assay: Binding affinity to recombinant TNFalpha (unknown origin) expressed in Escherichia coli BL21 (DE3) assessed as inhibition of TNFR1 binding to immobilized TNF-alpha pre-incubated with TNFR1 for 20 mins followed by TNFalpha addition and measured after 120 mins by ELISA
Tumor necrosis factor [8] = molecular target: T1, Tumor necrosis factor; assay: Binding affinity to recombinant TNFalpha (unknown origin) expressed in Escherichia coli BL21 (DE3) assessed as protection of TNF-alpha from protease mediated digestion at 2.5 to 20 uM
In short: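 DARTS assay on TNF-α (His6-tagged, expressed in E. coli BL21(DE3) and purified by Ni-affinity, anion exchange and size exclusion). Protein was treated with compound, then digested with pronase for 30 min. Remaining TNF-α was read out.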

Mus musculus [9] = assay: Antiinflammatory activity in Balb/c mouse assessed as inhibition of LPS-induced IL6 production at 25 to 50 mg/kg, po pre-treated 90 mins before LPS injection and measured after 4 hrs by sandwich ELISA; assay type: functional, organism-based; in short: as §1
Mus musculus [10] = assay: Antiinflammatory activity in Balb/c mouse model of Imiquimod-induced psoriasis-like skin lesions assessed as decrease in adjusted scale scores consisting of erythema, epidermal acanthosis, and lesions thickness at 25 to 50 mg/kg, ig; assay type: functional, organism-based; in short: as §3
[11] = molecular target: T2, Tumor necrosis factor (Mus musculus) (UniProt P06804); assay: (§4) Inhibition of TNF-alpha in mouse RAW264.7 cells assessed as inhibition of LPS-induced IKBalpha phosphorylation at 5 to 20 uM pre-incubated for 12 hrs before LPS stimulation for 2 hrs by Western blot analysis; assay type: cell-based
T2 sequence (whole entry): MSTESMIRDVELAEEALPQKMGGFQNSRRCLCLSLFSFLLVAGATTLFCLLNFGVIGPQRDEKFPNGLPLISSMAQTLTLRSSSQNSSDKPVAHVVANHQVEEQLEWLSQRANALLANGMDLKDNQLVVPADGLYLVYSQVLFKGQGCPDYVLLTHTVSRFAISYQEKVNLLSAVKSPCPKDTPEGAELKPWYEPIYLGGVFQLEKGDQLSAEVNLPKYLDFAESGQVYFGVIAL
In short: (§5)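 RAW264.7 cells (5×10^4 cells/mL) cultured overnight. Compound at 5, 10 or 20 µM for 12 h, then LPS 1 µg/mL for 2 h. Lysed in RIPA, protein equalized by BCA, run on 12% SDS-PAGE. Immunoblotted for IκBα and p-IκBα, ECL detection.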

Mus musculus [12] = assay: Antiinflammatory activity in Balb/c mouse model of endotoxemia assessed as reduction in emergence of hemorrhagic necrosis at 25 mg/kg, ig pre-treated 2 hrs before LPS injection and measured 12 to 96 hrs post LPS challenge by H and E staining based histopathological analysis; assay type: functional, organism-based
In short: (§6)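 Endotoxemia induced with LPS 15 mg/kg i.p., n=10 per group; controls received saline i.p. Gavage dose given 2 h before LPS, then again at 12, 24, 48, 72 and 96 h. Survival followed daily for up to 2 weeks. Liver and lung fixed in 10% formalin and sections stained with H&E. Means ± SD.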

Mus musculus [13] = assay: Antiinflammatory activity in Balb/c mouse model of Imiquimod-induced psoriasis-like skin lesions assessed as reduction of serum IL-1beta level at 25 to 50 mg/kg, ig by ELISA; assay type: functional, organism-based; in short: as §3
Tumor necrosis factor [14] = molecular target: T1, Tumor necrosis factor; assay: Binding affinity to recombinant TNFalpha (unknown origin) expressed in Escherichia coli BL21 (DE3) assessed as increase in Kd for TNF-alpha-TNFR1 binding at 10 uM pe-incubated for 15 mins before TNFR1 addition and measured after 15 mins by MST assay relative to control
In short: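 TNF-α (C-terminal His6, from E. coli BL21(DE3), purified by Ni-agarose, thrombin digest, anion exchange and size exclusion) at various concentrations was preincubated with 10 µM compound for 15 min at room temperature. The mix was added to an equal volume of RED-labelled TNFR1 in 20 mM HEPES pH 7.5, 0.05% Tween-20. MST was read at 22 °C (100% LED, 20% MST power) and KD was fitted.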

Mus musculus [15] = assay: Antiinflammatory activity in Balb/c mouse model of collagen-induced arthritis assessed as reduction in serum IFNgamma level at 25 to 50 mg/kg, ig for 2 weeks by ELISA; assay type: functional, organism-based; in short: as §2
[16] = molecular target: T2, Tumor necrosis factor (Mus musculus); assay: Inhibition of TNF-alpha in mouse RAW264.7 cells assessed as inhibition of NFkappB/p65 nuclear translocation at 5 to 20 uM by DAPI staining based microscopy; assay type: cell-based
In short: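 RAW264.7 cells grown to 50–70% confluence in glass chambers. Pretreated 12 h with DMSO or compound, then TNF-α 10 ng/mL for 2 h. Fixed in 4% paraformaldehyde, permeabilized with 0.25% Triton X-100, blocked with BSA. Stained with anti-p65 (1:1000, 4 °C overnight), fluorescent secondary (1:500) and DAPI nuclear stain. Imaged by fluorescence microscopy.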

[17] = Toxicity in mouse RAW264.7 cells at 5 to 20 uM; assay type: cell-based
Mus musculus [18] = assay: Antiinflammatory activity in Balb/c mouse model of Imiquimod-induced psoriasis-like skin lesions assessed as reduction of spleen index at 25 to 50 mg/kg, ig; assay type: functional, organism-based; in short: as §3
Mus musculus [19] = assay: Antiinflammatory activity in Balb/c mouse model of endotoxemia assessed as reduction in liver damage at 25 mg/kg, ig pre-treated 2 hrs before LPS injection and measured 12 to 96 hrs post LPS challenge by H and E staining based histopathological analysis; assay type: functional, organism-based; in short: as §6
Mus musculus [20] = assay: Antiinflammatory activity in Balb/c mouse model of endotoxemia assessed as increase in mouse survival at 25 mg/kg, ig pre-treated 2 hrs before LPS injection and measured 12 to 96 hrs post LPS challenge; assay type: functional, organism-based; in short: as §6
Mus musculus [21] = assay: Antiinflammatory activity in Balb/c mouse model of Imiquimod-induced psoriasis-like skin lesions assessed as reduction of histopathological changes at 25 to 50 mg/kg, ig by H and E staining based histopathological analysis; assay type: functional, organism-based; in short: as §3
Mus musculus [22] = assay: Antiinflammatory activity in Balb/c mouse model of endotoxemia assessed as reduction in lung damage at 25 mg/kg, ig pre-treated 2 hrs before LPS injection and measured 12 to 96 hrs post LPS challenge by H and E staining based histopathological analysis; assay type: functional, organism-based; in short: as §6
Mus musculus [23] = assay: Antiinflammatory activity in Balb/c mouse model of collagen-induced arthritis assessed as reduction in serum IL6 level at 25 to 50 mg/kg, ig for 2 weeks by ELISA; assay type: functional, organism-based; in short: as §2
Mus musculus [24] = assay: Antiinflammatory activity in Balb/c mouse model of Imiquimod-induced psoriasis-like skin lesions assessed as inhibition of inflammation at 25 to 50 mg/kg, ig; assay type: functional, organism-based; in short: as §3
Mus musculus [25] = assay: Antiinflammatory activity in Balb/c mouse model of collagen-induced arthritis assessed as reduction in spleen index at 25 to 50 mg/kg, ig for 2 weeks; assay type: functional, organism-based; in short: as §2
Mus musculus [26] = assay: Antiinflammatory activity in Balb/c mouse model of collagen-induced arthritis assessed as increase in serum IL10 level at 25 to 50 mg/kg, ig for 2 weeks by ELISA; assay type: functional, organism-based; in short: as §2
Mus musculus [27] = assay: Antiinflammatory activity in Balb/c mouse model of collagen-induced arthritis assessed as reduction in arthritic score at 25 to 50 mg/kg, ig for 2 weeks; assay type: functional, organism-based; in short: as §2
[28] = molecular target: T2, Tumor necrosis factor (Mus musculus); assay: as §4; assay type: cell-based; in short: as §5; remark: listed apart in the source
Mus musculus [29] = assay: Antiinflammatory activity in Balb/c mouse model of collagen-induced arthritis assessed as reduction in degree of cartilage and bone destruction and inflammation at 5 mg/kg, ig for 2 weeks by H and E staining based histopathological analysis; assay type: functional, organism-based; in short: as §2
Mus musculus [30] = assay: Antiinflammatory activity in Balb/c mouse model of Imiquimod-induced psoriasis-like skin lesions assessed as reduction of serum IL6 level at 5 mg/kg, ig by ELISA; assay type: functional, organism-based; in short: as §3
Mus musculus [31] = assay: Antiinflammatory activity in Balb/c mouse model of Imiquimod-induced psoriasis-like skin lesions assessed as reduction of serum IL-1beta level at 5 mg/kg, ig by ELISA; assay type: functional, organism-based; in short: as §3

T1 sequence (P01375 whole entry): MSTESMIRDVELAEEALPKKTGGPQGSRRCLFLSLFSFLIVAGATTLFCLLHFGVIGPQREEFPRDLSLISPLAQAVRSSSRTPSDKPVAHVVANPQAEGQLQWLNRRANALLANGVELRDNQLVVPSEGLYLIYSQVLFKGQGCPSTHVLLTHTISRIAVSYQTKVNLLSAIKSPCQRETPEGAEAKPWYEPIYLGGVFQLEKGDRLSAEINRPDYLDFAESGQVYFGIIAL

In the case of `O=c1c([C@H]2NCCc3c2[nH]c2ccccc32)c(O)[nH]c(=S)n1Cc1ccc(F)cc1`, the Kd (Tumor necrosis factor [1]) is reported as “Not Active”.

In the case of `O=C1C[C@H](Nc2ncnc3[nH]cnc23)CN1Cc1ccccc1`, the inhibition (Mus musculus [2]) is reported as “Active”, the T (Tumor necrosis factor [3]) is reported as 94 °C and the Activity (Mus musculus [4]) is reported as “Dose-dependent effect”. The Activity (Mus musculus [5]) was “Dose-dependent effect”, the Activity (Mus musculus [6]) was “Active” and the Kd (Tumor necrosis factor [1]; read-out: Kd) was 82.1 µM. The IC50 (Tumor necrosis factor [7]) was 0.109 µM, the Activity (Tumor necrosis factor [8]) was “Dose-dependent effect” and the inhibition (Mus musculus [9]) was “Active”. For the same compound, the Activity (Mus musculus [10]) was “Active”, the inhibition [11] was “Active” and the Activity (Mus musculus [12]) was “Active”. The Activity (Mus musculus [13]) was “Dose-dependent effect”, the fold change (FC) (Tumor necrosis factor [14]) was 18 and the Activity (Mus musculus [15]) was “Dose-dependent effect”. For the same compound, the inhibition [16] was “Active”, the IC50 [17] was greater than 100 µM and the Activity (Mus musculus [18]) was “Active”. The Activity (Mus musculus [19]) was “Active”, the Activity (Mus musculus [20]) was “Active” and the Activity (Mus musculus [21]) was “Active”. The Activity (Mus musculus [22]) was “Active”, the Activity (Mus musculus [23]) was “Dose-dependent effect” and the Activity (Mus musculus [24]) was “Active”. The Activity (Mus musculus [25]) was “Active”, the Activity (Mus musculus [26]) was “Dose-dependent effect” and the Activity (Mus musculus [27]) was “Active”. The inhibition [28] was “Dose-dependent effect”.

In the case of `Cc1cc(C)cc(-n2c(O)c([C@H]3NCCc4c3[nH]c3ccccc43)c(O)nc2=S)c1`, the Kd (Tumor necrosis factor [1]) is reported as “Not Active”.

For `O=C(CCc1ccccc1)[C@H]1Cc2[nH]cnc2CN1C(=O)c1cccs1`, the Kd (Tumor necrosis factor [1]) was “Not Active”.

For `C[C@]12C=CC(=O)C=C1CC[C@@H]1[C@@H]2C(=O)C[C@@]2(C)[C@H]1CC[C@]2(O)C(=O)CO`, the Activity (Mus musculus [29]) was “Active”, the Activity (Mus musculus [30]) was “Active” and the Activity (Mus musculus [31]) was “Active”.

For `O=c1c([C@H]2NCCc3c2[nH]c2ccccc32)c(O)[nH]c(=S)n1-c1ccc2ccccc2c1`, the Kd (Tumor necrosis factor [1]) was “Not Active”.

For `CC1CCc2c([nH]c3ccccc23)[C@H]1c1c(O)nc2n(c1=O)CCS2` (some centres not stated), the Kd (Tumor necrosis factor [1]) was “Not Active”.

For `Cn1c(SCC(=O)N2CC(=O)Nc3cc(C(F)(F)F)ccc32)nnc1-c1ccccc1Cl`, the Kd (Tumor necrosis factor [1]) was “Not Active”.
